Experimental data from ChEMBL document CHEMBL1154235, “Rational design and semisynthesis of betulinic acid analogues as potent topoisomerase inhibitors” (J Nat Prod, 2009).
Activity calls are given as the source filed them. The rule behind the calls is not given here.

Assays:
[1] = target: T1, DNA topoisomerase 1 (Homo sapiens) (UniProt P11387); assay: Inhibition of topoisomerase 1 catalytic activity assessed as relaxation of supercoiled plasmid DNA at 100 uM after 30 mins by agarose gel electrophoresis
T1 sequence (whole entry): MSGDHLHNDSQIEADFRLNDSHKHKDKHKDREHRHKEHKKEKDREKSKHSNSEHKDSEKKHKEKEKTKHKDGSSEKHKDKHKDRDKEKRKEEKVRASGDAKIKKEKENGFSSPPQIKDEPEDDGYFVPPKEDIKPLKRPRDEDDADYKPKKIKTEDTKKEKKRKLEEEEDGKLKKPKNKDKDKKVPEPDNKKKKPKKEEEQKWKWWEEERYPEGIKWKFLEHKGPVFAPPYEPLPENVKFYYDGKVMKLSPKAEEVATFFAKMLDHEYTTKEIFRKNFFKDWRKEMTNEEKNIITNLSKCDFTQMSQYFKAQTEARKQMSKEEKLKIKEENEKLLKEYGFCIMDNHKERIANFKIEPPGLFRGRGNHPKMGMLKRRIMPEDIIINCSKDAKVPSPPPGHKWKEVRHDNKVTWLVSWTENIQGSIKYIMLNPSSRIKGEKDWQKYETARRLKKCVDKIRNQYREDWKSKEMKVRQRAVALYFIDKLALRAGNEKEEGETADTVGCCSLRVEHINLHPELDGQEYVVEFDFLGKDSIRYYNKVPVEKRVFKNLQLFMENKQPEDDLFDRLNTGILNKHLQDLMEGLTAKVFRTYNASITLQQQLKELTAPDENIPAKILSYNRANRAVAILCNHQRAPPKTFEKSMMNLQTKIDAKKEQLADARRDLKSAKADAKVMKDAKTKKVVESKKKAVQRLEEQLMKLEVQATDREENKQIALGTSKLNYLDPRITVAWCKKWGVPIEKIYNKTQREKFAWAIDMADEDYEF
In short: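 Compound at 100 µM final with topoisomerase I (2U), 37 °C 30 min. Stopped with 1% SDS, proteinase K digestion, 1% agarose TAE gel, ethidium bromide stain, imaging quantitation. Scored 0 to 3+ against camptothecin.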

SW948 = assay: Antiproliferative activity against human SW948 cells after 3 days by XTT assay; type: functional, cell-based; details: SW948, 72 h
In short: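 Cells plated at 4000/well and grown 1 day at 37 °C, then exposed to a range of drug concentrations for 3 more days. Read-out by XTT tetrazolium reduction on a plate reader. Each concentration run in triplicate. IC50 taken from a linear-quadratic fit. Assays repeated two or three times and reported as mean ± SE. HCT-116 kept in modified McCoy's 5a and SW948 in Leibovitz's L-15, each with 10% heat-inactivated FBS and 2 mM L-glutamine.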

K562 = assay: Cytotoxicity against human K562 cells assessed as cell growth at 10 uM; type: functional; details: read-out: Activity
In short: (§1)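 Single-dose screen at 10 µM against the 60 human cell line panel, run by the NCI Developmental Therapeutics Program and scored as cell growth.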

COLO 205 = assay: Cytotoxicity against human COLO205 cells assessed as cell growth at 10 uM; type: functional; details: read-out: Activity; in short: as §1
HCT-15 = assay: Cytotoxicity against human HCT15 cells assessed as cell growth at 10 uM; type: functional; details: read-out: Activity; in short: as §1
SF-268 = assay: Cytotoxicity against human SF268 cells assessed as cell growth at 10 uM; type: functional; details: read-out: Activity; in short: as §1
LOX IMVI = assay: Cytotoxicity against human LOXIMVI cells assessed as cell growth at 10 uM; type: functional; details: read-out: Activity; in short: as §1
MDA-MB-435 = assay: Cytotoxicity against human MDA-MB-435 cells assessed as cell growth at 10 uM; type: functional; details: read-out: Activity; in short: as §1
OVCAR-3 = assay: Cytotoxicity against human OVCAR-3 cells assessed as cell growth at 10 uM; type: functional; details: read-out: Activity; in short: as §1
A498 = assay: Cytotoxicity against human A498 cells assessed as cell growth at 10 uM; type: functional; details: read-out: Activity; in short: as §1
DU-145 = assay: Cytotoxicity against human DU145 cells assessed as cell growth at 10 uM; type: functional; details: read-out: Activity; in short: as §1
MDA-MB-231 = assay: Cytotoxicity against human MDA-MB-231 cells assessed as cell growth at 10 uM; type: functional; details: read-out: Activity; in short: as §1
[2] = Cytotoxicity against human Hs 578T cells assessed as cell growth at 10 uM; type: functional; details: read-out: Activity; in short: as §1
BT-549 = assay: Cytotoxicity against human BT549 cells assessed as cell growth at 10 uM; type: functional; details: read-out: Activity; in short: as §1
T47D = assay: Cytotoxicity against human T47D cells assessed as cell growth at 10 uM; type: functional; details: read-out: Activity
MDA-MB-468 = assay: Cytotoxicity against human MDA-MB-468 cells assessed as cell growth at 10 uM; type: functional; details: read-out: Activity; in short: as §1

In the case of `C=C(C)[C@@H]1CC[C@]2(C(O)=S)CC[C@]3(C)[C@H](CC[C@@H]4[C@@]5(C)CC[C@H](O)C(C)(C)[C@@H]5CC[C@]43C)[C@@H]12`, the inhibition [1] is reported as “inactive”, the IC50 (SW948) is reported as greater than 25 µM and the growth at 10 µM (K562) is reported as 127%. For the same molecule, the growth at 10 µM (COLO 205) was 129%, the growth at 10 µM (HCT-15) was 104% and the growth at 10 µM (SF-268) was 92.7%. For the same molecule, the growth at 10 µM (LOX IMVI) was 101%, the growth at 10 µM (MDA-MB-435) was 91.3% and the growth at 10 µM (OVCAR-3) was 94.9%. For the same molecule, the growth at 10 µM (A498) was 129%, the growth at 10 µM (DU-145) was 130% and the growth at 10 µM (MDA-MB-231) was 114%. The growth at 10 µM [2] was 105%, the growth at 10 µM (BT-549) was 94.8% and the growth at 10 µM (T47D) was 98.5%. For the same molecule, the growth at 10 µM (MDA-MB-468) was 105%.
